Published values gathered from unrelated publications.
Each line is one published result; the experiments were not run side by side.
Target: Serine/threonine-protein kinase TAO2 (TAOK2, Homo sapiens, UniProt Q9UL54)
One construct used (Q9UL54 1-1235): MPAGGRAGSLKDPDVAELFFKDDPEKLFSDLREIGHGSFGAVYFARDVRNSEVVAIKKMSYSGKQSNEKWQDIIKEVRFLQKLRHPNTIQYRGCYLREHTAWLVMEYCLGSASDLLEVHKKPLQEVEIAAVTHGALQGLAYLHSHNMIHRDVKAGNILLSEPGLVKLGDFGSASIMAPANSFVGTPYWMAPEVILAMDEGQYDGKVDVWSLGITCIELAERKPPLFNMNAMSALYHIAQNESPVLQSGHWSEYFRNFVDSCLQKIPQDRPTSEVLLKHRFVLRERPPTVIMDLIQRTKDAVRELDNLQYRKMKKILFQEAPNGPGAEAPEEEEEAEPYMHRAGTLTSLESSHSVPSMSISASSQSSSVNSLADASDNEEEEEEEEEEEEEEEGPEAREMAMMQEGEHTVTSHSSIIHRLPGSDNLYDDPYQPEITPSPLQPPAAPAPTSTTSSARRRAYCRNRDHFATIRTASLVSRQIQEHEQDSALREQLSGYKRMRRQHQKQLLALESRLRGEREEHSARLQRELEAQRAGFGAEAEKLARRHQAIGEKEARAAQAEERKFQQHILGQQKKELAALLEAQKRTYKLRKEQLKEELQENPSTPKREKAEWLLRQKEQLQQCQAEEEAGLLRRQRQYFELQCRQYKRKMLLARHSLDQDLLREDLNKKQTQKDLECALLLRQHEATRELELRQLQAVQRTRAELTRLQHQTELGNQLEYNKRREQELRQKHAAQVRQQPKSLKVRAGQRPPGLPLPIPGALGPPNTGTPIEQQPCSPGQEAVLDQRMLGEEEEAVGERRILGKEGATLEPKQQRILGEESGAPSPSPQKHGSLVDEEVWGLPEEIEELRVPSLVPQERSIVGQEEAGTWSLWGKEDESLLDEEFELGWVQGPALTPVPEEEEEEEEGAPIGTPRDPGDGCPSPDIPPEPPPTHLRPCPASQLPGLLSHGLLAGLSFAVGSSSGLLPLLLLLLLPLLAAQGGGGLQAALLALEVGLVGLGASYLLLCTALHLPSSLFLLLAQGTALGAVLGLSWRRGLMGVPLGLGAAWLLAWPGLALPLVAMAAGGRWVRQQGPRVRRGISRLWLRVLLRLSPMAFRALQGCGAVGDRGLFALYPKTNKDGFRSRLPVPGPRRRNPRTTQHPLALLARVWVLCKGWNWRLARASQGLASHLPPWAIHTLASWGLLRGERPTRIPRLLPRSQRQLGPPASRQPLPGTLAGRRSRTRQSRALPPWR

| Compound | read-out | mode | method | concentration | quantity | value |
| --- | --- | --- | --- | --- | --- | --- |
| COc1cc(-c2cc(-c3ccc(N4CCNCC4)cc3)cnc2C)cc(OC)c1OC | enzyme activity | inhibitor | – | 1 µM | inhibition | 2% |
| CNC(=O)c1cc(Oc2ccc(NC(=O)Nc3ccc(Cl)c(C(F)(F)F)c3)cc2)ccn1 | enzyme activity | inhibitor | – | 0.3 µM | inhibition | 84% |
| O=C(N1CCS(=O)(=O)CC1)N1C[C@H](c2ccc(OC(F)(F)F)cc2)C[C@H](c2nc(C3CC3)no2)C1 | cell-free assay | – | competition with immobilised ligand | 1 µM | remaining binding | 100% |
| Cc1ccc(Nc2nccc(N(C)c3ccc4c(C)n(C)nc4c3)n2)cc1S(N)(=O)=O | enzyme activity | inhibitor | – | 10 µM | inhibition | 93% |
| CN(C)c1ncnc(-c2ccc3nc(Nc4cc(CN5CCN(C(=O)CC(F)(F)F)CC5)ccn4)[nH]c3c2)c1Cl | cell-free assay | – | competition with immobilised ligand | 1 µM | remaining binding | 80% |
| CCN(CC)CCNC(=O)c1c(C)[nH]c(/C=C2\C(=O)Nc3ccc(F)cc32)c1C | enzyme activity | inhibitor | – | 10 µM | inhibition | 29% |
| Cc1cnc(NC2CCOCC2)nc1-n1cnc(C(=O)NC(CN)c2cc(F)cc(Cl)c2)c1 (centres unmarked) | enzyme activity | inhibitor | radiometric | 1 µM | remaining activity | 88% |
| CC(=O)N1CCC(c2ccc(C(=O)NC3=NCCN3)cc2C(F)(F)F)CC1 | cell-free assay | – | competition with immobilised ligand | 1 µM | remaining binding | 100% |
| Fc1cccc(-n2cnc3c(NCc4nc5c(F)c(F)ccc5[nH]4)nc(N4CCOCC4)nc32)c1 | binding | – | competition with immobilised ligand | 10 µM | binding vs control | 35% |
| C[C@@H](c1cccc(C#N)c1)n1cc(Cl)cc(C(N)=O)c1=N | cell-free assay | – | competition with immobilised ligand | 1 µM | remaining binding | 84% |
| CCCCNc1ncc2c(-c3ccc(F)cc3)nn(C[C@H]3CC[C@H](N)CC3)c2n1 | target engagement in cells | inhibitor | chemoproteomics | 20 mM | inhibition | 24.3% |
| CN1CCN(c2cnc3c(C4CCN(C(=O)c5ccc(OC(F)(F)F)cc5N)CC4)ncnc3c2)CC1 | cell-free assay | – | competition with immobilised ligand | 1 µM | remaining binding | 100% |
| CCCS(=O)(=O)Nc1ccc(F)c(C(=O)c2c[nH]c3ncc(-c4ccc(Cl)cc4)cc23)c1F | enzyme activity | inhibitor | – | 1 µM | inhibition | < 10% |
| CCN(CC)c1ccc(C2=NNC(=O)CC2C)cc1[N+](=O)[O-] (centres unmarked) | enzyme activity | inhibitor | – | 10 µM | remaining activity | 95% |
| CC(C)(C)c1nc(-c2cccc(NS(=O)(=O)c3c(F)cccc3F)c2F)c(-c2ccnc(N)n2)s1 | enzyme activity | inhibitor | radiometric | 1 µM | remaining activity | 35% |
| Cc1cc(NC(=O)c2cccc3cc(-c4cccc5[nH]nc(N)c45)ccc23)ccc1F | enzyme activity | inhibitor | – | 0.1 µM | activity vs control | 86% |
| COc1cc(Cl)c(C(=O)N[C@@H](CN[C@H]2CC[C@@H](N)CC2)Cc2ccc(C#N)cc2)cc1-c1ccc(CN[C@H](C)c2ccc(C)cc2)o1 | enzyme activity | inhibitor | – | 1 µM | remaining activity | 96% |
